Reference: ChEMBL document CHEMBL1781959, “Synthesis and in vitro antitumor activity of substituted quinazoline and quinoxaline derivatives: search for anticancer agent” (Eur J Med Chem, 2011)

Test system: MDA-MB-231
Assay: Anticancer activity against human MDA-MB-231 cells assessed as cell growth promotion at 10^-5 M after 48 hrs by SRB assay relative to control
Assay type: functional

Q: For `CN(C)c1ccc(/C=C/c2nc3ccccc3nc2SCc2nc3ccccc3[nH]2)cc1`, which Activity is on record?
A: 89.23%

Test system: K562
Assay: Anticancer activity against human K562 cells assessed as cell growth promotion at 10^-5 M after 48 hrs by SRB assay relative to control
Assay type: functional

Q: With `CN(C)c1ccc(/C=C/c2nc3ccccc3nc2SCc2nc3ccccc3[nH]2)cc1` as the compound, how does the Activity read?
A: 105%

Test system: SF-268
Assay: Anticancer activity against human SF268 cells assessed as cell growth promotion at 10^-5 M after 48 hrs by SRB assay relative to control
Assay type: functional

Q: For `CN(C)c1ccc(/C=C/c2nc3ccccc3nc2SCc2nc3ccccc3[nH]2)cc1`, which Activity is on record?
A: 107%

Test system: SW-620
Assay: Anticancer activity against human SW620 cells assessed as cell growth promotion at 10^-5 M after 48 hrs by SRB assay relative to control
Assay type: functional

Q: With `CN(C)c1ccc(/C=C/c2nc3ccccc3nc2SCc2nc3ccccc3[nH]2)cc1` as the compound, how does the Activity read?
A: 102%

Test system: CCRF-CEM
Assay: Anticancer activity against human CCRF-CEM cells assessed as cell growth promotion at 10^-5 M after 48 hrs by SRB assay relative to control
Assay type: functional

Q: Which Activity does the source give for `CN(C)c1ccc(/C=C/c2nc3ccccc3nc2SCc2nc3ccccc3[nH]2)cc1` here?
A: 81.79%

Test system: RXF 393
Assay: Anticancer activity against human RXF393 cells assessed as cell growth promotion at 10^-5 M after 48 hrs by SRB assay relative to control
Assay type: functional

Q: With `CN(C)c1ccc(/C=C/c2nc3ccccc3nc2SCc2nc3ccccc3[nH]2)cc1` as the compound, how does the Activity read?
A: 99.96%

Test system: NCI-H23
Assay: Anticancer activity against human NCI-H23 cells assessed as cell growth promotion at 10^-5 M after 48 hrs by SRB assay relative to control
Assay type: functional

Q: Which Activity does the source give for `CN(C)c1ccc(/C=C/c2nc3ccccc3nc2SCc2nc3ccccc3[nH]2)cc1` here?
A: 102%

Test system: OVCAR-5
Assay: Anticancer activity against human OVCAR5 cells assessed as cell growth promotion at 10^-5 M after 48 hrs by SRB assay relative to control
Assay type: functional

Q: For `CN(C)c1ccc(/C=C/c2nc3ccccc3nc2SCc2nc3ccccc3[nH]2)cc1`, which Activity is on record?
A: 102%

Test system: SR
Assay: Anticancer activity against human SR cells assessed as cell growth promotion at 10^-5 M after 48 hrs by SRB assay relative to control
Assay type: functional

Q: With `CN(C)c1ccc(/C=C/c2nc3ccccc3nc2SCc2nc3ccccc3[nH]2)cc1` as the compound, how does the Activity read?
A: 79.22%

Test system: not listed separately
Assay: Anticancer activity against human Hs 578T cells assessed as cell growth promotion at 10^-5 M after 48 hrs by SRB assay relative to control
Assay type: functional

Q: For `CN(C)c1ccc(/C=C/c2nc3ccccc3nc2SCc2nc3ccccc3[nH]2)cc1`, which Activity is on record?
A: 119%

Test system: KM12
Assay: Anticancer activity against human KM12 cells assessed as cell growth promotion at 10^-5 M after 48 hrs by SRB assay relative to control
Assay type: functional

Q: For `CN(C)c1ccc(/C=C/c2nc3ccccc3nc2SCc2nc3ccccc3[nH]2)cc1`, which Activity is on record?
A: 104%

Test system: HL-60(TB)
Assay: Anticancer activity against human HL-60(TB) cells assessed as cell growth promotion at 10^-5 M after 48 hrs by SRB assay relative to control
Assay type: functional
How it was run: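 NCI-60 single-dose screen: compound at 10^-5 M, 48 h at 37 °C, 5% CO2; cells grown in RPMI 1640 with 5% FBS and 2 mM L-glutamine, pre-incubated 24 h before dosing. Adherent cells fixed with cold TCA; endpoint is sulforhodamine B protein staining. Percent growth of treated cells is reported relative to untreated control.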

Q: Which Activity does the source give for `CN(C)c1ccc(/C=C/c2nc3ccccc3nc2SCc2nc3ccccc3[nH]2)cc1` here?
A: 87.19%

Test system: UO-31
Assay: Anticancer activity against human UO31 cells assessed as cell growth promotion at 10^-5 M after 48 hrs by SRB assay relative to control
Assay type: functional

Q: With `CN(C)c1ccc(/C=C/c2nc3ccccc3nc2SCc2nc3ccccc3[nH]2)cc1` as the compound, how does the Activity read?
A: 84.96%

Test system: NCI-H322M
Assay: Anticancer activity against human NCI-H322M cells assessed as cell growth promotion at 10^-5 M after 48 hrs by SRB assay relative to control
Assay type: functional

Q: Which Activity does the source give for `CN(C)c1ccc(/C=C/c2nc3ccccc3nc2SCc2nc3ccccc3[nH]2)cc1` here?
A: 97.59%

Test system: OVCAR-3
Assay: Anticancer activity against human OVCAR3 cells assessed as cell growth promotion at 10^-5 M after 48 hrs by SRB assay relative to control
Assay type: functional

Q: For `CN(C)c1ccc(/C=C/c2nc3ccccc3nc2SCc2nc3ccccc3[nH]2)cc1`, which Activity is on record?
A: 107%

Test system: HCT-15
Assay: Anticancer activity against human HCT15 cells assessed as cell growth promotion at 10^-5 M after 48 hrs by SRB assay relative to control
Assay type: functional

Q: For `CN(C)c1ccc(/C=C/c2nc3ccccc3nc2SCc2nc3ccccc3[nH]2)cc1`, which Activity is on record?
A: 93.83%

Test system: SNB-19
Assay: Anticancer activity against human SNB19 cells assessed as cell growth promotion at 10^-5 M after 48 hrs by SRB assay relative to control
Assay type: functional

Q: For `CN(C)c1ccc(/C=C/c2nc3ccccc3nc2SCc2nc3ccccc3[nH]2)cc1`, which Activity is on record?
A: 96.81%

Test system: UACC-62
Assay: Anticancer activity against human UACC62 cells assessed as cell growth promotion at 10^-5 M after 48 hrs by SRB assay relative to control
Assay type: functional

Q: With `CN(C)c1ccc(/C=C/c2nc3ccccc3nc2SCc2nc3ccccc3[nH]2)cc1` as the compound, how does the Activity read?
A: 84.34%

Test system: U-251
Assay: Anticancer activity against human U251 cells assessed as cell growth promotion at 10^-5 M after 48 hrs by SRB assay relative to control
Assay type: functional

Q: With `CN(C)c1ccc(/C=C/c2nc3ccccc3nc2SCc2nc3ccccc3[nH]2)cc1` as the compound, how does the Activity read?
A: 102%

Test system: 786-0
Assay: Anticancer activity against human 786-0 cells assessed as cell growth promotion at 10^-5 M after 48 hrs by SRB assay relative to control
Assay type: functional

Q: Which Activity does the source give for `CN(C)c1ccc(/C=C/c2nc3ccccc3nc2SCc2nc3ccccc3[nH]2)cc1` here?
A: 90.32%

Test system: HOP-62
Assay: Anticancer activity against human HOP62 cells assessed as cell growth promotion at 10^-5 M after 48 hrs by SRB assay relative to control
Assay type: functional

Q: With `CN(C)c1ccc(/C=C/c2nc3ccccc3nc2SCc2nc3ccccc3[nH]2)cc1` as the compound, how does the Activity read?
A: 100%

Test system: M14
Assay: Anticancer activity against human M14 cells assessed as cell growth promotion at 10^-5 M after 48 hrs by SRB assay relative to control
Assay type: functional

Q: With `CN(C)c1ccc(/C=C/c2nc3ccccc3nc2SCc2nc3ccccc3[nH]2)cc1` as the compound, how does the Activity read?
A: 92.21%

Test system: EKVX
Assay: Anticancer activity against human EKVX cells assessed as cell growth promotion at 10^-5 M after 48 hrs by SRB assay relative to control
Assay type: functional

Q: Which Activity does the source give for `CN(C)c1ccc(/C=C/c2nc3ccccc3nc2SCc2nc3ccccc3[nH]2)cc1` here?
A: 92.96%

Test system: CAKI-1
Assay: Anticancer activity against human Caki1 cells assessed as cell growth promotion at 10^-5 M after 48 hrs by SRB assay relative to control
Assay type: functional

Q: Which Activity does the source give for `CN(C)c1ccc(/C=C/c2nc3ccccc3nc2SCc2nc3ccccc3[nH]2)cc1` here?
A: 107%

Test system: NCI-H460
Assay: Anticancer activity against human NCI-H460 cells assessed as cell growth promotion at 10^-5 M after 48 hrs by SRB assay relative to control
Assay type: functional

Q: For `CN(C)c1ccc(/C=C/c2nc3ccccc3nc2SCc2nc3ccccc3[nH]2)cc1`, which Activity is on record?
A: 104%

Test system: UACC-257
Assay: Anticancer activity against human UACC257 cells assessed as cell growth promotion at 10^-5 M after 48 hrs by SRB assay relative to control
Assay type: functional

Q: Which Activity does the source give for `CN(C)c1ccc(/C=C/c2nc3ccccc3nc2SCc2nc3ccccc3[nH]2)cc1` here?
A: 102%

Test system: MOLT-4
Assay: Anticancer activity against human MOLT4 cells assessed as cell growth promotion at 10^-5 M after 48 hrs by SRB assay relative to control
Assay type: functional

Q: For `CN(C)c1ccc(/C=C/c2nc3ccccc3nc2SCc2nc3ccccc3[nH]2)cc1`, which Activity is on record?
A: 84.64%

Test system: SK-MEL-5
Assay: Anticancer activity against human SK-MEL-5 cells assessed as cell growth promotion at 10^-5 M after 48 hrs by SRB assay relative to control
Assay type: functional

Q: For `CN(C)c1ccc(/C=C/c2nc3ccccc3nc2SCc2nc3ccccc3[nH]2)cc1`, which Activity is on record?
A: 97.96%

Test system: Malme-3M
Assay: Anticancer activity against human MALME-3M cells assessed as cell growth promotion at 10^-5 M after 48 hrs by SRB assay relative to control
Assay type: functional

Q: With `CN(C)c1ccc(/C=C/c2nc3ccccc3nc2SCc2nc3ccccc3[nH]2)cc1` as the compound, how does the Activity read?
A: 102%

Test system: MDA-MB-435
Assay: Anticancer activity against human MDA-MB-435 cells assessed as cell growth promotion at 10^-5 M after 48 hrs by SRB assay relative to control
Assay type: functional

Q: For `CN(C)c1ccc(/C=C/c2nc3ccccc3nc2SCc2nc3ccccc3[nH]2)cc1`, which Activity is on record?
A: 102%

Test system: SN12C
Assay: Anticancer activity against human SN12C cells assessed as cell growth promotion at 10^-5 M after 48 hrs by SRB assay relative to control
Assay type: functional

Q: Which Activity does the source give for `CN(C)c1ccc(/C=C/c2nc3ccccc3nc2SCc2nc3ccccc3[nH]2)cc1` here?
A: 100%

Test system: HCT-116
Assay: Anticancer activity against human HCT116 cells assessed as cell growth promotion at 10^-5 M after 48 hrs by SRB assay relative to control
Assay type: functional

Q: With `CN(C)c1ccc(/C=C/c2nc3ccccc3nc2SCc2nc3ccccc3[nH]2)cc1` as the compound, how does the Activity read?
A: 87.81%

Test system: A498
Assay: Anticancer activity against human A498 cells assessed as cell growth promotion at 10^-5 M after 48 hrs by SRB assay relative to control
Assay type: functional

Q: Which Activity does the source give for `CN(C)c1ccc(/C=C/c2nc3ccccc3nc2SCc2nc3ccccc3[nH]2)cc1` here?
A: 88.48%

Test system: NCI/ADR-RES
Assay: Anticancer activity against human NCI/ADR-RES cells assessed as cell growth promotion at 10^-5 M after 48 hrs by SRB assay relative to control
Assay type: functional

Q: With `CN(C)c1ccc(/C=C/c2nc3ccccc3nc2SCc2nc3ccccc3[nH]2)cc1` as the compound, how does the Activity read?
A: 106%

Test system: HT-29
Assay: Anticancer activity against human HT-29 cells assessed as cell growth promotion at 10^-5 M after 48 hrs by SRB assay relative to control
Assay type: functional

Q: For `CN(C)c1ccc(/C=C/c2nc3ccccc3nc2SCc2nc3ccccc3[nH]2)cc1`, which Activity is on record?
A: 101%

Test system: not listed separately
Assay: Anticancer activity against human […] cells assessed as cell growth promotion at 10^-5 M after 48 hrs by SRB assay relative to control
Assay type: functional

Q: Which Activity does the source give for `CN(C)c1ccc(/C=C/c2nc3ccccc3nc2SCc2nc3ccccc3[nH]2)cc1` here?
A: 100%
